Measured values collected from several papers.
Compare with care: the assays were run in different laboratories.
Target: Beta-adrenergic receptor kinase 1 (GRK2, Homo sapiens, UniProt P25098)
Sequence (P25098 1-689, as in one of the studies): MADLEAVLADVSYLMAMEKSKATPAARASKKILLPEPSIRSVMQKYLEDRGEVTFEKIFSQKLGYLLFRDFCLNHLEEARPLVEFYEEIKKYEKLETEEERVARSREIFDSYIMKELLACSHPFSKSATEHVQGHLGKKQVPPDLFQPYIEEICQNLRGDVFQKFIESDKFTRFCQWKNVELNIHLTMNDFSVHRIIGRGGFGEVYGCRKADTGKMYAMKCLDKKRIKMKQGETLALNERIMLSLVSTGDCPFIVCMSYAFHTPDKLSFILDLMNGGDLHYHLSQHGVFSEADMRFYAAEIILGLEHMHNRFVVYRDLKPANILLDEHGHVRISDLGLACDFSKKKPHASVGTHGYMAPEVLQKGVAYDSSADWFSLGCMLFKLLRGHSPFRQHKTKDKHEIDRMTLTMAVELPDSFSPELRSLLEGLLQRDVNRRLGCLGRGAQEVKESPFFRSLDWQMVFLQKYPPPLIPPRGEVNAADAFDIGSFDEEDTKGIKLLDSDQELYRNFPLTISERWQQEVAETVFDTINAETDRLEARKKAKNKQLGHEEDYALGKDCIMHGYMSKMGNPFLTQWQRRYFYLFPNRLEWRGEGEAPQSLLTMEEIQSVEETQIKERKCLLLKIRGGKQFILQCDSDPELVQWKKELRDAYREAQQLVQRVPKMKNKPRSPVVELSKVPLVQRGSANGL

O=C(NCC1CCOCC1)c1n[nH]cc1NC(=O)c1c(F)cccc1F  remaining binding (binding, competition with immobilised ligand; 1 µM): 71%
COc1cnc(Nc2cccc(S(N)(=O)=O)c2)nc1N1CCN(c2ccccc2)C(=O)C1  remaining binding (binding, competition with immobilised ligand; 1 µM): 68%
O=C(NCCCN1CCOCC1)c1ccc(Nc2nccc(-c3cc4ccccc4s3)n2)cc1  remaining binding (binding, competition with immobilised ligand; 1 µM): 65%
C[C@H]1CCN(c2nccc(-c3cnn4ncccc34)n2)C1  remaining binding (binding, competition with immobilised ligand; 1 µM): 50%
Cc1c(C(=O)O)cc(-c2ccc(C3CCNCC3)cc2)c2ccc(-c3ccc(C(F)(F)F)cc3)cc12  remaining binding (binding, competition with immobilised ligand; 1 µM): 100%
C=CC(=O)N1CCC(C(=O)NCC(=O)N2CCN(c3nc(-c4cnc(N)nc4C(F)F)nc(N4CCOCC4)n3)CC2)CC1  remaining binding (binding, competition with immobilised ligand; 1 µM): 100%
O=C(NCCCN1CCOCC1)c1ccc(Nc2ncc(Cl)c(-c3ccc(Cl)s3)n2)cc1  remaining binding (binding, competition with immobilised ligand; 1 µM): 91%
COc1ccnn2ncc(-c3ccnc(N(C)C)n3)c12  remaining binding (binding; 1 µM): 100%
c1cncc(-c2cccc(Nc3nccc(NC4CCCCC4)n3)c2)c1  remaining binding (binding, competition with immobilised ligand; 10 µM): 100%
O=C(c1ccc(Nc2ncc(Cl)c(-c3cc4ccccc4s3)n2)cc1)N1CCC(N2CCCC2)CC1  remaining binding (binding, competition with immobilised ligand; 1 µM): 71%
Nc1cnc(N2CCc3cc(S(=O)(=O)Nc4c(F)cc(Cl)cc4F)cc(N4CCCC4=O)c32)nc1  remaining binding (cell-free assay, competition with immobilised ligand; 1 µM): 100%
F[C@@H]1CCN(c2nccc(-c3cnn4ncccc34)n2)C1  remaining binding (binding; 1 µM): 54%
Cc1nc(C2CCN(C(=O)c3ccc(OC(F)(F)F)cc3N)CC2)c2ncc(N3CCN(C)CC3)cc2n1  remaining binding (cell-free assay, competition with immobilised ligand; 1 µM): 92%
CN(c1nccc(-c2cnn3ncccc23)n1)C1CC1  remaining binding (binding; 1 µM): 64%
CNC(=O)Nc1ccc2c(c1)CC[C@@]21OC(=O)N(CC(=O)N(Cc2ccc(F)cc2)[C@@H](C)C(F)(F)F)C1=O  remaining binding (cell-free assay, competition with immobilised ligand; 1 µM): 74%
Nc1ncc2c(n1)-c1c([nH]c3ccc(C#CC4CC4)cc13)CCCC2  remaining binding (binding, competition with immobilised ligand; 1 µM): 87%
CN(C)c1nccc(-c2cnc3ncccn23)n1  remaining binding (binding, competition with immobilised ligand; 1 µM): 92%
c1ccc(N2CCN(Cc3nc4ccccc4[nH]3)CC2)nc1  remaining binding (binding, competition with immobilised ligand; 1 µM): 90%
CN(CCCC(F)(F)F)c1nccc(-c2cnn3ncccc23)n1  remaining binding (binding, competition with immobilised ligand; 1 µM): 61%
CNCc1ccccc1-c1csc([C@@H](C)Nc2nc(C)nc3cc(OC)c(OC)cc23)c1  remaining binding (cell-free assay, competition with immobilised ligand; 1 µM): 86%
